Legend:
Assay type in all cases: protein-complex assay, Hepacivirus hominis
[1] = target: T1, Hepatitis C virus serine protease, NS3/NS4A (Hepatitis C virus, UniProt A3EZI9+D2K2A8); experiment: Inhibition of HCV serine protease NS3/NS4A in the presence of Zn
Summary of the method: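 Same setup run with ZnCl₂ added instead of EDTA. NS3 protease construct (first 183 residues; 12 nM active sites) plus the 17-residue NS4A surrogate peptide. Inhibitor at several concentrations preincubated 30 min at 21–24 °C. The Edans/Dabcyl quenched-fluorescence depsipeptide substrate was then added to start the reaction.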

[2] = target: T1, Hepatitis C virus serine protease, NS3/NS4A; experiment: Inhibition of HCV serine protease NS3/NS4A in the presence of EDTA
Summary of the method: (§1)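 No Zn(II) added; EDTA included. Inhibitor at varying concentrations preincubated 30 min at room temperature (21–24 °C). Reaction started with the quenched-fluorescence substrate Ac-DED(Edans)EE-Abu[COO]-ASK(Dabcyl)-CONH₂.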

[3] = target: T1, Hepatitis C virus serine protease, NS3/NS4A; experiment: Inhibition of HCV serine protease NS3/NS4A in the presence of EDTA.; summary of the method: as §1

T1 sequence (D2K2A8 whole entry): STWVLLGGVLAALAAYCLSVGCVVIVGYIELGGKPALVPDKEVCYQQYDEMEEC
T1 sequence (A3EZI9 whole entry): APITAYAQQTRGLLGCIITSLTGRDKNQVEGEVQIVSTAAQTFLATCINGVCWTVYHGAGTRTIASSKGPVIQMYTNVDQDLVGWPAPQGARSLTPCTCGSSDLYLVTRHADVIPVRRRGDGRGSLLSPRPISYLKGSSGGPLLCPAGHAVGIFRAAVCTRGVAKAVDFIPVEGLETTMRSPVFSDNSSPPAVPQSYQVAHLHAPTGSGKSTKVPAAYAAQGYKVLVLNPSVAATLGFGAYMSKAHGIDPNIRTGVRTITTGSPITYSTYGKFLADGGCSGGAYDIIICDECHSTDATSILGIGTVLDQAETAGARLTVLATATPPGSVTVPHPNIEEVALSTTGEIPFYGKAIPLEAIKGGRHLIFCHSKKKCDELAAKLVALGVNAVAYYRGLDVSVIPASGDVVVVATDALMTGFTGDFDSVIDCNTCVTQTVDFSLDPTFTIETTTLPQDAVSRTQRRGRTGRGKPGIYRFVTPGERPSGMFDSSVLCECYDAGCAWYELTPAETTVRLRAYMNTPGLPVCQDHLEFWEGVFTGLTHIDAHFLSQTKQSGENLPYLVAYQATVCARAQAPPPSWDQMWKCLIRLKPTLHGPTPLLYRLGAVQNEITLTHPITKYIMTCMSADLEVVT

| SMILES | Ki [1] | Ki [2] | Ki [3] |
| --- | --- | --- | --- |
| COc1ccc2nc(Cc3nc4ccc(C(=O)NC(CP(=O)(O)O)C(=O)O)cc4n3C)[nH]c2c1 (centres undefined) | 200 nM |  | 187 µM |
| Cn1c(Cc2nc3ccc(C(=O)NC(CP(=O)(O)O)C(=O)O)cc3n2C)nc2ccccc21 (centres undefined) | 3800 nM | 140 µM |  |
| COP(=O)(O)CC(NC(=O)c1ccc2nc(Cc3nc4ccc(C(N)=O)cc4[nH]3)n(C)c2c1)C(=O)O (centres undefined) | 1360 nM | 38.1 µM |  |
| Cn1c(Cc2nc3ccccc3[nH]2)nc2ccc(C(=O)NC(CP(=O)(O)O)C(=O)O)cc21 (centres undefined) | 450 nM |  | > 300 µM |
| COC(=O)C(CP(=O)(O)O)NC(=O)c1ccc2[nH]c(C(F)(F)c3nc4ccc(C(=O)NC(CP(=O)(O)O)C(=O)OC)cc4n3C)nc2c1 (centres undefined) | 277 nM |  | 32 µM |
| CC(c1ncc[nH]1)c1nc2ccc(C(=O)NC(CP(=O)(O)O)C(=O)O)cc2n1C (centres undefined) | 83000 nM | 110 µM |  |
| Cn1c(Cc2nc3cc(C(N)=O)ccc3[nH]2)nc2ccc(C(=O)NC(CP(=O)(O)O)C(=O)O)cc21 (centres undefined) | 200 nM |  | 170 µM |
| Cn1c(C(F)(F)c2nc3ccc(C(=O)NC(CP(=O)(O)O)C(=O)O)cc3[nH]2)nc2ccc(C(=O)NC(CP(=O)(O)O)C(=O)NC(CP(=O)(O)O)C(=O)O)cc21 (centres undefined) | 27 nM |  | 1 µM |
| CC(C)CCn1c(Cc2nc3ccccc3[nH]2)nc2ccc(C(=O)NC(CP(=O)(O)O)C(=O)O)cc21 (centres undefined) | 870 nM |  | > 300 µM |
| CC(c1nc2ccc(C(N)=O)cc2[nH]1)c1nc2cc(C(=O)C(CP(=O)(O)O)C(=O)O)ccc2n1C (centres undefined) | > 300000 nM | > 300 µM |  |
| Cn1c(Cc2nc3c(F)c(F)c(F)c(F)c3[nH]2)nc2ccc(C(=O)NC(CP(=O)(O)O)C(=O)O)cc21 (centres undefined) | 280 nM |  | 17 µM |
| CC(C)(C)Cn1c(Cc2nc3ccccc3[nH]2)nc2ccc(C(=O)NC(CP(=O)(O)O)C(=O)O)cc21 (centres undefined) | 610 nM |  | > 300 µM |
| CC(C)Cn1c(Cc2nc3ccccc3[nH]2)nc2ccc(C(=O)NC(CP(=O)(O)O)C(=O)O)cc21 (centres undefined) | 370 nM |  | > 300 µM |
| Cn1c(Cc2nc3ccc(C(N)=O)cc3[nH]2)nc2ccc(C(=O)NCC(=O)O)cc21 | 68000 nM | > 300 µM |  |
| Cc1ccc2nc(Cc3nc4ccc(C(=O)NC(CP(=O)(O)O)C(=O)O)cc4n3C)[nH]c2c1 (centres undefined) | 240 nM |  | 98 µM |
| O=C(NC(CP(=O)(O)O)C(=O)O)c1ccc2nc(Cc3nc4ccccc4[nH]3)n(CC3CC3)c2c1 (centres undefined) | 140 nM |  | 140 µM |
| Cn1c(Cc2nc3ccc(O)cc3[nH]2)nc2ccc(C(=O)NC(CP(=O)(O)O)C(=O)O)cc21 (centres undefined) | 190 nM |  | 250 µM |
| Cn1c(Cc2nc3ccc(Cl)cc3[nH]2)nc2ccc(C(=O)NC(CP(=O)(O)O)C(=O)O)cc21 (centres undefined) | 380 nM | 130 µM |  |
| Cc1cccc2[nH]c(Cc3nc4ccc(C(=O)NC(CP(=O)(O)O)C(=O)O)cc4n3C)nc12 (centres undefined) | 10000 nM |  | > 300 µM |
| Cn1c(C(F)c2nc3ccccc3[nH]2)nc2ccc(C(=O)NC(CP(=O)(O)O)C(=O)O)cc21 (centres undefined) | 470 nM |  | 37 µM |
| CC(C)n1c(Cc2nc3ccccc3[nH]2)nc2ccc(C(=O)NC(CP(=O)(O)O)C(=O)O)cc21 (centres undefined) | 12000 nM |  | > 300 µM |
| Cn1c(Cc2nc3cc(F)ccc3[nH]2)nc2ccc(C(=O)NC(CP(=O)(O)O)C(=O)O)cc21 (centres undefined) | 280 nM | 95 µM |  |
| COc1cccc2[nH]c(Cc3nc4ccc(C(=O)NC(CP(=O)(O)O)C(=O)O)cc4n3C)nc12 (centres undefined) | 490 nM |  | 24 µM |
| CC(=O)NCc1nc2ccc(C(=O)NC(CP(=O)(O)O)C(=O)O)cc2n1C (centres undefined) | 32000 nM | 150 µM |  |
| CC(c1nc2ccccc2[nH]1)c1nc2ccc(C(=O)NC(CP(=O)(O)O)C(=O)O)cc2n1C (centres undefined) | 230 nM | 215 µM |  |
| Cn1c(Cc2nc3cc(C(F)(F)F)ccc3[nH]2)nc2ccc(C(=O)NC(CP(=O)(O)O)C(=O)O)cc21 (centres undefined) | 410 nM | 70 µM |  |
| Cn1c(C(F)(F)c2nc3ccc(C(=O)NC(CP(=O)(O)O)C(=O)O)cc3[nH]2)nc2ccc(C(=O)NC(CP(=O)(O)O)C(=O)O)cc21 (centres undefined) | 73 nM |  | 15 µM |
| CC(c1nc2ccccc2[nH]1)c1nc2cccc(C(=O)NC(CP(=O)(O)O)C(=O)O)c2n1C (centres undefined) | 1200 nM | 181 µM |  |
| Cn1c(Cc2nc3ccc(C(=O)NC(CP(=O)(O)O)C(=O)O)cc3[nH]2)nc2ccc(C(=O)NC(CP(=O)(O)O)C(=O)O)cc21 (centres undefined) | 100 nM |  | 21 µM |
| Cn1c(C(F)(F)c2nc3ccccc3[nH]2)nc2ccc(C(=O)NC(CP(=O)(O)O)C(=O)NC(CP(=O)(O)O)C(=O)O)cc21 (centres undefined) | 820 nM |  | 19.6 µM |

The next lines start with the values.

| Ki [1] | Ki [2] | Ki [3] | SMILES |
| --- | --- | --- | --- |
| 240 nM | 58 µM |  | Cn1c(Cc2nc3c(F)cc(F)cc3[nH]2)nc2ccc(C(=O)NC(CP(=O)(O)O)C(=O)O)cc21 (centres undefined) |
| 1200 nM |  | 74 µM | Cn1c(C(F)(F)c2nc3ccc(C(N)=O)cc3[nH]2)nc2ccc(C(=O)NC(CP(=O)(O)O)C(=O)O)cc21 (centres undefined) |
| 350 nM |  | 22 µM | Cn1c(Cc2nc3c(F)cc(F)c(F)c3[nH]2)nc2ccc(C(=O)NC(CP(=O)(O)O)C(=O)O)cc21 (centres undefined) |
| 210 nM | 25 µM |  | Cn1c(Cc2nc3cc(F)c(F)cc3[nH]2)nc2ccc(C(=O)NC(CP(=O)(O)O)C(=O)O)cc21 (centres undefined) |
| 21000 nM |  | 66 µM | Cc1cccc2[nH]c(C(F)(F)c3nc4ccc(C(=O)NC(CP(=O)(O)O)C(=O)O)cc4n3C)nc12 (centres undefined) |
| 550 nM |  | 72 µM | Cn1c(C(F)c2nc3c(F)c(F)cc(F)c3[nH]2)nc2ccc(C(=O)NC(CP(=O)(O)O)C(=O)O)cc21 (centres undefined) |
| 2400 nM |  | 38 µM | Cn1c(C(F)(F)c2nc3ccc(Cl)cc3[nH]2)nc2ccc(C(=O)NC(CP(=O)(O)O)C(=O)O)cc21 (centres undefined) |
| 1400 nM |  | 25 µM | Cn1c(C(F)(F)c2nc3c(F)cc(F)cc3[nH]2)nc2ccc(C(=O)NC(CP(=O)(O)O)C(=O)O)cc21 (centres undefined) |
| 270 nM |  | 140 µM | Cn1c(Cc2nc3c(F)c(F)ccc3[nH]2)nc2ccc(C(=O)NC(CP(=O)(O)O)C(=O)O)cc21 (centres undefined) |
| 660 nM |  | 91 µM | Cn1c(C(F)c2nc3c(F)cc(F)cc3[nH]2)nc2ccc(C(=O)NC(CP(=O)(O)O)C(=O)O)cc21 (centres undefined) |
| 2900 nM |  | 12 µM | Cn1c(C(F)(F)c2nc3c(F)c(F)cc(F)c3[nH]2)nc2ccc(C(=O)NC(CP(=O)(O)O)C(=O)O)cc21 (centres undefined) |
| 1300 nM |  | 55 µM | Cn1c(C(F)(F)c2nc3cc(F)ccc3[nH]2)nc2ccc(C(=O)NC(CP(=O)(O)O)C(=O)O)cc21 (centres undefined) |
| 4000 nM |  | 15 µM | Cn1c(C(F)(F)c2nc3cc(F)c(F)cc3[nH]2)nc2ccc(C(=O)NC(CP(=O)(O)O)C(=O)O)cc21 (centres undefined) |
| 200 nM |  | 21 µM | Cn1c(Cc2nc3c(F)c(F)c(F)cc3[nH]2)nc2ccc(C(=O)NC(CP(=O)(O)O)C(=O)O)cc21 (centres undefined) |
|  |  | 1.1 µM | Cn1c(C(F)(F)c2nc3ccccc3[nH]2)nc2ccc(C(=O)NC(CP(=O)(O)O)C(=O)O)cc21 (centres undefined) |
